Assay results: ChEMBL document CHEMBL4007422 (J Med Chem, 2017)
The source made the active and inactive calls. The calls are words filed in the database; no cut-off is given here.

Key:
[1] = Clearance in Beagle dog at 3 mg/kg, iv; type: ADME, organism-based, Canis lupus familiaris; details: in vivo
[2] = target: Alpha-2A adrenergic receptor (Homo sapiens, UniProt P08913); assay: Displacement of [3H] MK-912 from human adrenergic alpha 2A receptor expressed in HT29 cells after 60 mins; type: cell-based
Chain of Alpha-2A adrenergic receptor (P08913 whole entry): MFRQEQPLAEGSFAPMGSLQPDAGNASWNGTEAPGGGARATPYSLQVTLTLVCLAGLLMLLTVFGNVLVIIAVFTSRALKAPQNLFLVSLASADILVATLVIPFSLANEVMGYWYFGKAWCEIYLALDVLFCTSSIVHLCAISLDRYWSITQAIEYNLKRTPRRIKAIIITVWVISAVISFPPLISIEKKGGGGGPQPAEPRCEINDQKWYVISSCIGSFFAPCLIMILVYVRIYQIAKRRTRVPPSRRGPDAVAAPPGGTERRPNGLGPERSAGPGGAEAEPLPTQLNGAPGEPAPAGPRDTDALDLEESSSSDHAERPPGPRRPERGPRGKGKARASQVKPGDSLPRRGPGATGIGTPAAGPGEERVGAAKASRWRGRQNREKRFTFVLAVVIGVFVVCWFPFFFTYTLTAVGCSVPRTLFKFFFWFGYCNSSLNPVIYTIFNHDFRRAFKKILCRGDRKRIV

Cytochrome P450 1A2 = Cytochrome P450 1A2 (Homo sapiens, UniProt P05177); assay: Inhibition of CYP1A2 in human liver microsomes in presence of NADPH by LC-MS/MS analysis; type: ADME
Chain of Cytochrome P450 1A2 (P05177 whole entry, canonical isoform): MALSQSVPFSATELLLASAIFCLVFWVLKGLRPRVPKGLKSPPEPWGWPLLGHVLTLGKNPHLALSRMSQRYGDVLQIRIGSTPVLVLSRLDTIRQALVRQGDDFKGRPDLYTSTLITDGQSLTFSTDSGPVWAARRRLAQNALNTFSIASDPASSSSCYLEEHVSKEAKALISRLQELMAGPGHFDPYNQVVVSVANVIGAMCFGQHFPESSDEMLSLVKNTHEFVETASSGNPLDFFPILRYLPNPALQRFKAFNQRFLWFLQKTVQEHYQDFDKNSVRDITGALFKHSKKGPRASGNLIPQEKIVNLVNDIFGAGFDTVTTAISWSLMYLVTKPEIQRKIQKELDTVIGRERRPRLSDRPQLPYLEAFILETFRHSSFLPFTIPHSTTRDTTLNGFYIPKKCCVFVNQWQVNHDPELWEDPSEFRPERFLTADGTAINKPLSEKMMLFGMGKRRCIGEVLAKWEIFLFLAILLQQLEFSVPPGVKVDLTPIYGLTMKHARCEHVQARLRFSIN
Outline: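 Pooled human liver microsomes. IC50 determined from isoform-specific marker activities for CYP1A2, 2A6, 2B6, 2C8, 2C9, 2C19 (mephenytoin hydroxylation) and 2E1.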

Rattus norvegicus [3] = assay: Increase in acetylcholine level in Wistar rat ventral hippocampus at 1 mg/kg, po after 6 hrs by LC-MS/MS based microdialysis method; type: functional, organism-based
Outline: (§1)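 Male Wistar rats (240−300 g) fitted under isoflurane with a ventral hippocampal guide cannula (AP −5.2, ML +5.0, DV −3.8 mm from bregma). Probe (4 mm membrane) inserted 16 h before study. Perfusion with aCSF pH 7.2 at 1.5 μL/min, 2 h stabilization, five basal 20-min samples. Test agent given p.o.; donepezil and memantine (1 mg/kg s.c. each) given 30 min later in combination arms. Dialysates collected 6 h (4 h for combination), acetylcholine measured by LC-MS/MS, expressed as % of mean basal.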

Rattus norvegicus [4] = assay: Increase in acetylcholine level in Wistar rat ventral hippocampus at 3 mg/kg, po after 6 hrs by LC-MS/MS based microdialysis method; type: functional, organism-based; outline: as §1

- clearance [1]: 46.4 mL/min/kg
- Ki [2]: 2570 nM
- IC50 (Cytochrome P450 1A2): > 10000 nM
SMILES: COc1ccc2c(c1)c(CN1CCN(C)CC1)cn2S(=O)(=O)c1ccccc1Br.CS(=O)(=O)O.O
- Activity (Rattus norvegicus [3]): inactive
- Activity (Rattus norvegicus [4]): Active
